These compounds were tested against EphA2 (Homo sapiens, UniProt P29317) (assay: EphA2 activation). Conditions: 2 μM in 0.1% DMSO, 1hr, U251 EphA2 cells, vs DMSO control.
Format: cell-based
In short: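 EphA2-overexpressing U251 cells were seeded at 100,000/well, grown 24 h, then given 2 μM test compound in 0.1% DMSO (1 hr per legend; methods text gives 30 min), with 0.1% DMSO vehicle. Cells were lysed 20 min in modified RIPA (pH 7.4, vanadate, NaF, protease inhibitors), immunoprecipitated, then blotted for pEphA/B (1:500) and EphA2 (1:1000), HRP anti-rabbit, chemiluminescence. Bands were quantified by densitometry, 3 experiments, unpaired t-test vs DMSO.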

Chain of EphA2 (P29317 24-976): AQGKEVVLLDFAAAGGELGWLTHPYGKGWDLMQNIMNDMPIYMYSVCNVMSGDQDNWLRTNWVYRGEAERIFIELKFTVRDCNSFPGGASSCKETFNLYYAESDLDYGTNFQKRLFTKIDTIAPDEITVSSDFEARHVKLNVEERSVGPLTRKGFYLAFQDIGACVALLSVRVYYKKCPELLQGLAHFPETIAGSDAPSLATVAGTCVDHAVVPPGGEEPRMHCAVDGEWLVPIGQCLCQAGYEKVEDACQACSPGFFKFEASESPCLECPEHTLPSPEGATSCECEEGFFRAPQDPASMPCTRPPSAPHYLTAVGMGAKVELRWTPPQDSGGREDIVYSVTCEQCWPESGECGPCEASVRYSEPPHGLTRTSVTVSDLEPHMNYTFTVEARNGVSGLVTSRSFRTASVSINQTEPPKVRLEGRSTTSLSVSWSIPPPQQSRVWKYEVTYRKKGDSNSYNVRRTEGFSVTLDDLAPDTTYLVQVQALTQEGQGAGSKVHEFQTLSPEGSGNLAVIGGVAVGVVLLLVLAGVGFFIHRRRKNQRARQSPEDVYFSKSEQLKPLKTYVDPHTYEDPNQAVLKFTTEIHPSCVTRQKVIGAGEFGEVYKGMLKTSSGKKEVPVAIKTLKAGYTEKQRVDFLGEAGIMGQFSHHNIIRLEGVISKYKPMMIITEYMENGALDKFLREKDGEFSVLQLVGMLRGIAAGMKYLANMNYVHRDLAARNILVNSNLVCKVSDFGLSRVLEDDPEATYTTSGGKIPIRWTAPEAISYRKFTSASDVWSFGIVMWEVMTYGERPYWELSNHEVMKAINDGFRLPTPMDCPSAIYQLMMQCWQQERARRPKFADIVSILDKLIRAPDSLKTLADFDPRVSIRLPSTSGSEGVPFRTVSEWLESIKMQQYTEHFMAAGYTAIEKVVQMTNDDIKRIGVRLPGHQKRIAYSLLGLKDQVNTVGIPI

Structure (SMILES)	EphA2 phosphorylation (pEphA/B vs total EphA2)
COc1cc2nc(N3CCN(C(=O)OCCOC(=O)N4CCN(c5nc(N)c6cc(OC)c(OC)cc6n5)CC4)CC3)nc(N)c2cc1OC [Compound 3d, ethane-1,2-diyl bis(4-(4-amino-6,7-dimethoxyquinazolin-2-yl)piperazine-1-carboxylate)]	did not show clear EphA2 activation
COc1cc2nc(N3CCN(C(=O)Oc4ccc(C(C)(C)c5ccc(OC(=O)N6CCN(c7nc(N)c8cc(OC)c(OC)cc8n7)CC6)cc5)cc4)CC3)nc(N)c2cc1OC [Compound 3e, propane-2,2-diylbis(4,1-phenylene)bis(4-(4-amino-6,7-dimethoxyquinazolin-2-yl)piperazine-1-carb oxylate)]	better activity to induce EphA2 phosphorylation
COc1cc2nc(N3CCN(C(=O)c4cccc(NC(=O)OCCOCCOCCOC(=O)Nc5cccc(C(=O)N6CCN(c7nc(N)c8cc(OC)c(OC)cc8n7)CC6)c5)c4)CC3)nc(N)c2cc1OC [Compound 7bg, (ethane-1,2-diylbis(oxy))bis(ethane-2,1-diyl)bis((3-(4-(4-amino-6,7-dimethoxyquinazolin-2-yl)piperazine-1-carbonyl)phenyl)carbamate)]	statistical significance compared to control
